# High-throughput results from PubChem BioAssay.
# NLRP3 yeast inh: NALP3 inhibition in yeast | 330,000 compounds, 0.39% hits | inhibition, % at 10 µM | AID 2825 | Yeast reconstituted NLRP3/ASC/caspase-1, beta-gal luminescence, 24 h;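 active means inhibition of 50% or more; inactive means inhibition below 50%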;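 further: plate controls were induced DMSO wells for no effect and uninduced yeast grown without galactose for full effect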
# L major viab: Leishmania major promastigote growth inhibition | Leishmania major promastigotes, resazurin fluorescence viability | inhibition, % at 10 µM | 200,000 compounds, 9% hits; in the data active means inhibition above about 50%;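 further: promastigotes grown with compound for 44 hours at 28 °C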
# T cruzi repl: blocks replication of Trypanosoma cruzi. T. cruzi beta-gal in NIH3T3, luminescence, 90 h. inhibition, % (concentration not given with the values). 300,000 compounds, 1.4% hits;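 active means mean inhibition across valid replicates above about 55%, limit read from the data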;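 further: signal also drops with host cell toxicity which is not excluded here; 0% = plate median of DMSO wells and 100% = zero luminescence signal; higher percent means less beta-gal luminescence so fewer parasites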
#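 System: mouse NIH/3T3 fibroblasts infected with β-gal-expressing T. cruzi Tulahuen C4 / Input: NIH/3T3 cells, 5,000 per well / Buffer or medium: Low-serum DMEM with 2% FBS / Probe or stimulus: 5000 reporter trypomastigotes per well / Schedule: ≥90 h infection period, 3 h prior cell attachment / Measured by: GalScreen luminescence, 60 min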
# PolyA inh: blocks polyadenylation in yeast reporter cells; S. cerevisiae SKY197-pL101 polyadenylation reporter, beta-gal luminescence; efflux-impaired pdr1/pdr3 knockout yeast; score 100 = 6 SD above DMSO; 300,000 compounds, 0.02% hits; activity score, % at 12 µM;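 active means lowest replicate activity score at least 50, where 100 means six control SD above control mean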;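 further: yeast exposed to compound for 9 h at 30 °C; higher score means more reporter readthrough which indicates perturbed polyadenylation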
# Calb FLC: affects C. albicans growth with fluconazole; C. albicans CaCi-2 + fluconazole, Alamar Blue growth, 48 h; growth inhibition, % (concentration not given with the values); 300,000 compounds, 0.57% hits;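 active means growth inhibition above about 58% in most replicates, limit read from the data, passing the limit was not always enough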;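 further: all wells also contain fluconazole at 8 µg/ml as a sub-toxic cotreatment; 0% = median of DMSO wells and 100% = median of geldanamycin control wells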
# NALP1 yeast inh: inhibitors of NALP1 inflammasome in yeast; 280,000 compounds, 0.61% hits; inhibition, % at 10 µM; S. cerevisiae NALP1/ASC/caspase-1 growth, X-gal OD620, 72 h; in the data active means inhibition mostly above about 24%, no sharp cut-off; inactive means mostly below about 32%
# An asterisk follows results filed as active; u = inconclusive; x = no result shown. This excerpt belongs to a sample that is enriched for hits.
SMILES,NLRP3 yeast inh,L major viab,T cruzi repl,PolyA inh,Calb FLC,NALP1 yeast inh
Cc1ccc(CSCC(=O)N2CCN(c3ccc(F)cc3)CC2)cc1,20,2,57*,-7,2,4
c1ccc2c(Nc3ccc(N4CCOCC4)cc3)nc(N3CCOCC3)nc2c1,16,x,23,-3,11,17
c1ccc2c(c1)nc(N1CCCCCC1)c1ccccc12,20,x,9,-20,-11,-7
O=C(c1ccc(F)cc1)N1CCN(C2CCC(c3ccccc3)CC2)CC1 (stereo not given),19,92*,49,-7,-19,-6
COc1ccc(CNC(=O)CCNS(=O)(=O)c2ccc(NC(C)=O)cc2)cc1OC,18,x,x,x,x,x
Cc1ncc([N+](=O)[O-])n1Cc1cccc2ccccc12,-1,57*,3,0,0,12
Cn1cc(-c2ccccc2C(N)=O)c(=O)c2cc(Cl)ccc21,3,73*,-11,18,1,0
O=C(CN(Cc1ccco1)C(=O)c1ccc(Cl)cc1)Nc1ccc(Cl)c(Cl)c1,2,29,-1,-5,-20,15
COc1cc(CNCCSc2nnnn2C)cc(Br)c1OCc1ccccc1F,19,90*,37,-7,6,12
COc1ccc(C(=O)NC2CCCCCC2)cc1S(=O)(=O)N1CCCc2ccccc21,-3,94*,14,7,0,14
CCC(=O)OCCNc1cc(Sc2nccn2C)c2nonc2c1[N+](=O)[O-],x,85*,55*,19,27,33
O=C(NNC(=O)c1cc(Cl)ccc1[N+](=O)[O-])c1csc(N2CCOCC2)n1,18,x,-6,12,2,x
O=C(Nc1ccc(N2CCCCC2)c(Cl)c1)c1ccc(N2CCOCC2)c([N+](=O)[O-])c1,16,93*,62*,16,40,23
CCN(CC)C(=O)c1sc(NC(=O)Cc2cccs2)c(C#N)c1C,-4,-10,-16,-5,1,-5
COCCCNC(=O)Cn1ccc(NC(=O)OCc2ccccc2)nc1=O,9,x,x,x,x,x
COc1ccc(O)c(C(=O)/C=C/c2cc3ccccc3o2)c1,17,4,-21,2,0,x
c1ccc2c3c([nH]c2c1)-c1[nH]ncc1CC3,24,3,-22,-16,8,-2
Cc1ccc[n+](C(C)C(=O)c2ccc(Cl)cc2)c1 (stereo not given),25,x,-11,17,0,x
CCCCNC(=O)C1CCN(Cc2ccc(OCc3ccccc3)cc2)CC1,47,82*,23,1,-19,30
COc1ccc(CCN2CC(C#N)=C3c4cc(OC)c(OC)cc4CCN3C2)cc1OC,12,95*,-7,2,17,-2
CCOC(=O)c1ccc(S(=O)(=O)N2CCN(C3CCCC3)CC2)cc1,9,90*,-13,5,2,-8
Cc1cc2oc(=O)cc(CN3CCN(Cc4ccccc4)CC3)c2cc1Cl,7,4,u,0,-7,16
CC1=NN(c2ccc(Cl)cc2)C(=O)C1C(c1cccc(O)c1)c1c(C)[nH]n(-c2ccc(Cl)cc2)c1=O (stereo not given),3,14,-20,-5,-1,12
Cn1nc(C(=O)NCC(=O)Nc2ccc(F)c(F)c2F)c2ccccc2c1=O,13,x,x,x,x,x
N#Cc1cccc(NC(=O)C2SC(=Nc3ccccc3)C(C(=O)N3CCOCC3)=C2N)c1 (stereo not given),14,54*,18,14,-3,14
SMILES,NLRP3 yeast inh,L major viab,T cruzi repl,PolyA inh,Calb FLC,NALP1 yeast inh
CC1CCN(CCOc2ccc(Cl)c(Cl)c2)CC1,19,88*,-3,-32,-6,58
Cc1ccc(C)c(N2CCN(C(=O)c3ccc(N4CCCC4=O)cc3)CC2)c1,-2,x,1,-4,2,-12
COc1ccccc1NC(=O)c1ccc2snnc2c1,12,99*,-23,-17,41,4
Cc1cccc(N2CCN(C(=O)C3CCC(=O)N(C4CC4)C3)CC2)c1C (stereo not given),11,x,-9,13,-8,26
CCOc1ccc(C(=O)N2CCC(C(=O)c3ccc4c(c3)OCCO4)CC2)cc1,15,3,-3,12,1,10
Cc1ccc(OCCNC(=O)Cc2ccc(F)cc2)cc1,24,0,-6,0,8,6
Cc1noc(C)c1S(=O)(=O)N1CCC(C(=O)NCCC2=CCCCC2)CC1,9,100*,1,-15,x,11
Clc1ccc(COc2ccccc2CNCc2cccnc2)cc1,3,99*,u,-33,32,-10
Cc1ccc(NS(=O)(=O)c2cc(C(=O)NCCSc3ccc(C)cc3)ccc2C)cc1,11,100*,27,5,10,11
C[C@H](NC(=O)C1CCN(S(=O)(=O)c2ccccc2)CC1)C(=O)NCc1ccc(Cl)cc1Cl,0,x,9,-3,1,0
CN1CCC(OC(=O)COc2ccc(Br)cc2)CC1,17,-5,-17,0,2,6
CCOc1ccc2nc(N3C(=O)/C(=C/c4ccccc4)NC3=S)sc2c1,9,-2,1,-9,92*,22
CCOc1ccc(-n2c(SCc3ccc([N+](=O)[O-])cc3)nnc2-c2ccccc2)cc1,16,92*,54,5,0,9
COc1cc(C=O)ccc1OCCSc1ccc(C)cc1,18,0,6,-1,-7,x
O=C(NCc1ccccc1Cl)C1CCCN(S(=O)(=O)c2cccc3nonc23)C1 (stereo not given),6,x,1,12,-2,7
CC(C)CNC(=O)c1cnn2c(C(F)(F)F)cc(C(F)(F)F)nc12,20,x,10,-9,-1,0
Cc1ccc(/C=C/c2ccc(N(C)C)cc2)[n+](C)c1,27,x,61*,2,82*,-8
CCOc1ccc(C(=O)Nc2c(C(=O)N3CCC(N4CCCCC4)CC3)oc3ccccc23)cc1,2,x,58*,10,1,6
CN(C)CCOC(C1CCCCC1)C1CCCCC1,16,50*,20,-15,-12,21
CC1CCCCN1C(=O)c1c([N+](=O)[O-])cnn1C (stereo not given),14,x,-9,-9,1,7
O=C(Nc1nc(-c2ccc(S(=O)(=O)N3CCOCC3)cc2)cs1)c1ccccc1,11,73*,-3,17,-6,12
CN1CCC2(CC1)Nc1nc(SCc3ccc(Cl)cc3)nn1C1=C2CN(C)CC1,28,97*,15,-5,5,17
COc1ccc2[nH]c(=O)c(CN(Cc3cccs3)S(=O)(=O)c3c(C)ccc4nsnc34)cc2c1,5,98*,6,4,u,-6
